Data published in ChEMBL document CHEMBL2331541, “Small molecule antivirulents targeting the iron-regulated heme oxygenase (HemO) of P. aeruginosa” (J Med Chem, 2013).
In brackets after ≈: the same amount, converted by molar mass. Activity calls are given as the source filed them. No cut-off for these calls is given here.

What was measured:
Pseudomonas aeruginosa [1] = experiment: Antimicrobial activity against Pseudomonas aeruginosa PAO1 infected in Caenorhabditis elegans glp-4(bn2) assessed as increase in host lifespan at 250 ug/ml; assay type: functional, organism-based
Summary of the method: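 Synchronized glp-4(bn2) young adults (30) exposed 12 h to P. aeruginosa PAO1 lawn on PGS agar (peptone, NaCl, glucose, 0.15 M sorbitol), washed in M9, reseeded on E. coli OP50 PGS-agar plates containing inhibitor. Viability scored daily; death taken as no response to touch. Average of three experiments.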

[2] = Binding affinity to Pseudomonas aeruginosa apo Heme oxygenase expressed in Escherichia coli BL21(DE3) assessed as decrease in tryptophan fluorescence
Summary of the method: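 Apo-HemO held at 1 μM in 20 mM Tris-HCl (pH 7.5), titrated with inhibitor 0.05−500 μM. Excitation 295 nm, emission scanned 300−500 nm; fluorescence decrease at 330 nm used in 1/ΔA vs 1/[I] reciprocal plot, slope giving KD. Mean of three separate experiments.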

Pseudomonas aeruginosa [3] = experiment: Antimicrobial activity against Pseudomonas aeruginosa PAO1; assay type: functional
Summary of the method: (§1)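 Strains grown from single colony 8 h at 37 °C in LB, diluted to OD600 0.05, incubated in LB alone or with 250−1500 μM compound. OD600 read at 6, 12 and 24 h, blank with matching inhibitor concentration subtracted. MIC50 averaged from three separate experiments.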

Pseudomonas aeruginosa [4] = experiment: Binding affinity to Pseudomonas aeruginosa apo Heme oxygenase expressed in Escherichia coli BL21(DE3) assessed as shift in specific resonance at 4.2 mM after 2 hrs by chemical shift NMR analysis
Summary of the method: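 15N-labeled apo-HemO at 1.2 mM (50 mM phosphate, 100 mM KCl, 95% H2O/5% D2O) with inhibitor at 0, 0.7, 1.05, 2.1 or 4.2 mM; inhibitor dissolved into protein 2 h at room temperature, centrifuged. 1H−15N TROSY-HSQC at 25 °C; combined shift Δppm = sqrt(ΔδHN² + (0.2·ΔδN)²).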

Pseudomonas aeruginosa [5] = experiment: Antimicrobial activity against Pseudomonas aeruginosa WR5; assay type: functional; summary of the method: as §1
Pseudomonas aeruginosa [6] = experiment: Binding affinity to Pseudomonas aeruginosa apo Heme oxygenase expressed in Escherichia coli BL21(DE3) after 4 hrs by STD-NMR analysis
Summary of the method: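 STD-NMR at 25 °C, 500 MHz: inhibitor-saturated solution (50 mM sodium phosphate, 100 mM NaCl, D2O, pH 7.4, stood about 4 h, centrifuged) mixed with 3−4 μM HemO; inhibitor about 5 mM by TSP reference. Selective saturation 2 s via 50 ms Gaussian pulses; repeated with 10 s interscan delay. Strongest-saturated proton set to 100%.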

Pseudomonas aeruginosa [7] = experiment: Antimicrobial activity against Pseudomonas aeruginosa FRD1; assay type: functional; summary of the method: as §1
Pseudomonas aeruginosa [8] = experiment: Antimicrobial activity against Pseudomonas aeruginosa PAO1 infected in Caenorhabditis elegans glp-4(bn2) assessed as reduction in CFU at 250 ug/ml by serial dilution method; assay type: functional, organism-based
Summary of the method: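 Infected worms (PAO1, 12 h on PGS agar) moved to E. coli OP50 plates with inhibitor; at 24, 48, 72 and 96 h, 10 live worms washed three times in M9 with 1 mM sodium azide, disrupted with 1.0 mm silicon carbide beads by vortexing 1 min, debris pelleted, lysate serially diluted and plated on PIA for cfu. Uninfected and untreated infected worms as controls.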

O=C(O)/C=C/C(=O)Nc1ccc(Nc2ccccc2)cc1
Activity (Pseudomonas aeruginosa [1]): Active | Kd [2]: 18.4 µM | MIC50 (Pseudomonas aeruginosa [3]): 1200 µg/mL (≈ 4250 µM) | Activity (Pseudomonas aeruginosa [4]): Active | MIC50 (Pseudomonas aeruginosa [5]): 1100 µg/mL (≈ 3900 µM) | Activity (Pseudomonas aeruginosa [6]): Active | MIC50 (Pseudomonas aeruginosa [7]): 950 µg/mL (≈ 3370 µM)

CN(C)c1ccc(/C=N/NC(=N)N)cc1
Activity (Pseudomonas aeruginosa [1]): Active | Kd [2]: 31.2 µM | MIC50 (Pseudomonas aeruginosa [3]): 250 µg/mL (≈ 1220 µM) | Activity (Pseudomonas aeruginosa [4]): Active | MIC50 (Pseudomonas aeruginosa [5]): 210 µg/mL (≈ 1020 µM) | Activity (Pseudomonas aeruginosa [6]): Active | Activity (Pseudomonas aeruginosa [8]): Active | MIC50 (Pseudomonas aeruginosa [7]): 190 µg/mL (≈ 926 µM)

O=C(O)/C=C/C(=O)Nc1ccc(Oc2ccccc2)cc1
Kd [2]: 29.3 µM | MIC50 (Pseudomonas aeruginosa [3]): 1000 µg/mL (≈ 3530 µM) | MIC50 (Pseudomonas aeruginosa [5]): 800 µg/mL (≈ 2820 µM) | MIC50 (Pseudomonas aeruginosa [7]): 750 µg/mL (≈ 2650 µM)
